Rows were chosen to be rich in hits. Some 9.2% of all compounds tested hit in one or more screens of this group.
HCT116 PTEN-null: suppresses growth of cells with PTEN deletion; HCT116 PTEN-null viability, CellTiter-Glo, 60 h; active compounds read low; viability, % at 10 µM; hit rate 1.2% among 140,000; AID 827;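 active = viability at or below a set limit, 4 SD under the median of all tested compounds, cut at about 3.7% in these data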;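 also: PTEN knockout HCT116 line with beta catenin targeted HCT116 as companion control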
Lmaj promast: inhibitors of Leishmania major promastigote growth; Leishmania major promastigotes, resazurin fluorescence viability; inhibition, % at 10 µM; hit rate 9% among 200,000; in the data active = inhibition above about 50%;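 also: promastigotes grown with compound for 44 hours at 28 °C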
HCT116 bCat-KO: beta-catenin-lacking colon tumor cell growth suppression; HCT116 beta-catenin knockout viability, CellTiter-Glo, 60 h; active compounds read low; viability, % at 10 µM; hit rate 1.5% among 140,000;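 active = viability at or under a set limit, the compound median less 4 SD, cut at about 6% in these data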
Autophagy HCS: autophagy modulation, high-content screen | calls only at 10 µM (by protocol) | AID 463193 | hit rate 0.98% among 190,000 | MEF GFP-LC3 puncta imaging; test concentration mostly 10 µM;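 active = percentage of spot-positive cells more than 3 SD above its plate mean, without a fluorescence outlier flag or 80% toxicity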
Dynein transport: dynein cargo transport inhibition | AID 1381 | z-score, hits read low | 3617.4 mouse cells, GR-EGFP nuclear translocation imaging; test concentration mostly 20 µM; stimulated with dexamethasone, 1 µM; active compounds read low | hit rate 0.47% among 220,000;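 active = plate z-score of nuclear minus cytoplasmic receptor signal below a set negative limit, without overly bright fluorescence or cell loss, cut at about -3.5 in these data, passing the limit was not always enough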;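 also: z-score of nuclear minus cytoplasmic ring GR-EGFP intensity difference per well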
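Also added: dexamethasone, 1.0 µM final. Medium: tet-free, stripped-serum medium. Detection: fixed, Hoechst-stained cells imaged at 10x for EGFP. Read-out: nuclear-to-cytoplasmic GR-EGFP distribution per well. Times: induction 48 h, compound 1 h, agonist 30 min.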
Hits are given with their value.

For Cc1ccc2c(c1)c(C)cc[n+]2Cc1ccccc1 the results were HCT116 PTEN-null inactive, Lmaj promast inactive, HCT116 bCat-KO inactive, Autophagy HCS inactive and Dynein transport inactive.
Screening CCCn1c(SCC(=O)c2c[nH]c3ccccc23)nnc1-c1ccncc1 returned HCT116 PTEN-null inactive, Lmaj promast inactive, HCT116 bCat-KO inactive, Autophagy HCS inactive and Dynein transport inactive.
C=CCc1ccc(OCCCCOc2ccc(C(=O)O)cc2)c(OC)c1 was read as Lmaj promast inactive, Autophagy HCS inactive and Dynein transport inactive.
For CNC(=O)COc1ccc(C=O)cc1OC the results were HCT116 PTEN-null inactive, Lmaj promast 60, HCT116 bCat-KO inactive, Autophagy HCS inactive and Dynein transport inactive.
CCN(CC)CCCNc1nc2cc(OC)c(OC)cc2c2nc(-c3cccnc3)nn12 was read as HCT116 PTEN-null 1.6, Lmaj promast 101, HCT116 bCat-KO 1.7, Autophagy HCS inactive and Dynein transport inactive.
BrC(=C\c1ccccc1)/C=N/N1CCN(Cc2ccccc2)CC1 was read as HCT116 PTEN-null inactive, Lmaj promast 53.4, HCT116 bCat-KO inactive, Autophagy HCS inactive and Dynein transport inactive.
For O=C1CC(N2CCN(S(=O)(=O)c3cccc(C(F)(F)F)c3)CC2)C(=O)N1Cc1ccccc1 (stereo not drawn) the results were HCT116 PTEN-null inactive, Lmaj promast inactive, HCT116 bCat-KO inactive, Autophagy HCS inactive and Dynein transport inactive.
`COc1ccccc1NC(=O)C1=C(C)Nc2nnnn2C1c1cc(Br)ccc1OC` (stereo not drawn) gave HCT116 PTEN-null inactive, Lmaj promast 97, HCT116 bCat-KO inactive, Autophagy HCS inactive and Dynein transport inactive.
`CCN(CC)CCOC(=O)c1cccc2c1-c1ccccc1C2O` (stereo not drawn) gave Dynein transport inactive.
O=C(c1ccc(COc2ccccc2Br)cc1)N1CCCCCC1 was read as Lmaj promast inactive, Autophagy HCS inactive and Dynein transport inactive.
Screening O=C1CC(N2CCN(Cc3ccccc3)CC2)C(=O)N1CCc1ccccc1 (stereo not drawn) returned HCT116 PTEN-null inactive, Lmaj promast 88, HCT116 bCat-KO inactive, Autophagy HCS inactive and Dynein transport inactive.
Screening COc1ccc(C(c2nnnn2Cc2ccc(F)cc2)N2CCN(c3ccccc3)CC2)cc1 (stereo not drawn) returned HCT116 PTEN-null inactive, Lmaj promast 74, HCT116 bCat-KO inactive, Autophagy HCS inactive and Dynein transport inactive.
For O=C(Nc1ccccc1)Nc1ccc(Cl)c(S(=O)(=O)N2CCOCC2)c1 the results were Lmaj promast inactive, Autophagy HCS inactive and Dynein transport inactive.
Screening O=C(CCC(=O)OCC(=O)c1ccc(Br)cc1)Nc1ccc(Br)c2cccnc12 returned HCT116 PTEN-null inactive, Lmaj promast inactive, HCT116 bCat-KO inactive, Autophagy HCS inactive and Dynein transport inactive.
CN(C)c1ccc(N/C(N)=N/c2nc(C(F)(F)F)cc(C(F)(F)F)n2)cc1 was read as Lmaj promast inactive, Autophagy HCS inactive and Dynein transport inactive.
Screening CCCn1c(=NC(=O)c2c(-c3c(F)cccc3Cl)noc2C)c(C(=O)OCC)cc2c(=O)n3ccccc3nc21 returned HCT116 PTEN-null inactive, Lmaj promast inactive, HCT116 bCat-KO inactive, Autophagy HCS active and Dynein transport inactive.
O=C(COc1ccc2ccccc2c1)N1CCN(C(=O)c2ccc([N+](=O)[O-])cc2)CC1 was read as Lmaj promast inactive, Autophagy HCS inactive and Dynein transport inactive.
Screening CCCCN(CC)CCCNC(=O)c1cc2c(=O)n(C)c3ccccc3c2n1C returned HCT116 PTEN-null inactive, Lmaj promast 80.4, HCT116 bCat-KO inactive and Dynein transport inactive.
CC(CN1CCOCC1)OC(=O)C(C)(c1ccccc1)c1ccccc1 (stereo not drawn) was read as HCT116 PTEN-null inactive, Lmaj promast 55.4, HCT116 bCat-KO inactive, Autophagy HCS inactive and Dynein transport inactive.
CCCCn1c(N2CCC(Cc3ccccc3)CC2)nc2c1c(=O)[nH]c(=O)n2C was read as HCT116 PTEN-null inactive, Lmaj promast 78, HCT116 bCat-KO inactive, Autophagy HCS inactive and Dynein transport inactive.
Screening CCOC(=O)c1ccc(NC(=O)c2ccccc2C)cc1 returned HCT116 PTEN-null inactive, Lmaj promast inactive, HCT116 bCat-KO inactive, Autophagy HCS inactive and Dynein transport inactive.
Cc1[nH]c2ccccc2c1/C=N/Nc1nc2ccccc2[nH]1 was read as Dynein transport inactive.
`Cc1cc(Nc2ccc(Cl)cc2)n2nnnc2n1` gave HCT116 PTEN-null inactive, Lmaj promast inactive, HCT116 bCat-KO inactive, Autophagy HCS inactive and Dynein transport inactive.
Screening O=C(Nc1nnc(-c2cccs2)o1)c1cccc(F)c1 returned Lmaj promast 93.6, Autophagy HCS inactive and Dynein transport inactive.
Screening CC(C(=O)NCC1CCCCC1)N1CCN(S(=O)(=O)/C=C/c2ccccc2)CC1 (stereo not drawn) returned HCT116 PTEN-null inactive, Lmaj promast 99, HCT116 bCat-KO inactive, Autophagy HCS inactive and Dynein transport inactive.
For Cc1csc(NC(=O)c2cc3c(s2)CCCC3)n1 the results were HCT116 PTEN-null inactive, Lmaj promast 96, HCT116 bCat-KO inactive, Autophagy HCS inactive and Dynein transport inactive.
Cc1ccc(S(=O)(=O)Nc2ccccc2CNc2ccc(Br)cn2)cc1 was read as HCT116 PTEN-null inactive, Lmaj promast inactive, HCT116 bCat-KO inactive, Autophagy HCS inactive and Dynein transport inactive.
COc1ccc(S(=O)(=O)NCCC(=O)NC2CCCCCCC2)cc1 was read as HCT116 PTEN-null inactive, Lmaj promast inactive, HCT116 bCat-KO inactive, Autophagy HCS inactive and Dynein transport inactive.
COc1ccc(CC(=O)N(C)C2CCCCC2)cc1S(=O)(=O)N1CCOCC1 was read as Lmaj promast inactive, Autophagy HCS inactive and Dynein transport inactive.
Screening O=C(CN1CCN(c2ccc(O)cc2)CC1)NC(c1ccccc1)c1ccccc1 returned HCT116 PTEN-null inactive, Lmaj promast 84, HCT116 bCat-KO inactive, Autophagy HCS inactive and Dynein transport inactive.
COC(=O)CN1C(c2ccccc2)=Nc2ccc(Cl)cc2C1c1ccccc1 (stereo not drawn) was read as HCT116 PTEN-null inactive, Lmaj promast inactive, HCT116 bCat-KO inactive, Autophagy HCS inactive and Dynein transport inactive.
Screening O=S1(=O)C=C(SCc2cccc(Cl)c2)Nc2ccccc21 returned HCT116 PTEN-null inactive, Lmaj promast inactive, HCT116 bCat-KO inactive, Autophagy HCS inactive and Dynein transport inactive.
For COc1ccccc1C1CCN(C(=O)c2cnn(-c3ccccc3)c2C)CC1 the results were Dynein transport inactive.
`Cc1cc(NC(=O)c2ccccc2-c2ccccc2)ccc1Br` gave HCT116 PTEN-null inactive, Lmaj promast 80, HCT116 bCat-KO inactive, Autophagy HCS inactive and Dynein transport inactive.
Screening CCOC(=O)CNC(=O)N1CCCC(CNS(=O)(=O)Cc2ccccc2)C1 (stereo not drawn) returned Lmaj promast inactive, Autophagy HCS inactive and Dynein transport inactive.
Screening CC1CCCCC1NC(=O)/C(C#N)=C/c1ccccc1F (stereo not drawn) returned HCT116 PTEN-null inactive, Lmaj promast 100, HCT116 bCat-KO inactive, Autophagy HCS inactive and Dynein transport inactive.
For S=C(c1ccccc1)N1CCCc2ccccc21 the results were HCT116 PTEN-null inactive, Lmaj promast inactive, HCT116 bCat-KO inactive, Autophagy HCS inactive and Dynein transport inactive.
Screening CN1CC(c2ccc(Cl)c(Cl)c2)[C@@]2(COc3ccccc3C2=O)[C@@]12C(=O)Nc1ccccc12 (stereo partly drawn) returned HCT116 PTEN-null 2.9, Lmaj promast 80.7, HCT116 bCat-KO 4.7 and Autophagy HCS inactive.
Clc1ccccc1CSC1=NCCCN1 was read as HCT116 PTEN-null inactive, Lmaj promast inactive, HCT116 bCat-KO inactive, Autophagy HCS inactive and Dynein transport inactive.
